The text below walks through data of article PMC3158671 (Carbohydrate Research, 2011).

Structures are written as SMILES.

Assay [1] deals with β-galactosidase from E. coli (Escherichia coli, UniProt P00722). The experiment in a line: E. coli β-galactosidase inhibition. The assay is classed as biochemical.
Assay [2] addresses α-galactosidase from green coffee beans (Coffea arabica, UniProt Q42656). As to the kind of experiment: Green coffee bean α-galactosidase inhibition. The assay is classed as biochemical.
For assay [3], the target named is T1, human lysosomal β-galactosidase (Homo sapiens, UniProt P16278).
T1 sequence (P16278 29-677): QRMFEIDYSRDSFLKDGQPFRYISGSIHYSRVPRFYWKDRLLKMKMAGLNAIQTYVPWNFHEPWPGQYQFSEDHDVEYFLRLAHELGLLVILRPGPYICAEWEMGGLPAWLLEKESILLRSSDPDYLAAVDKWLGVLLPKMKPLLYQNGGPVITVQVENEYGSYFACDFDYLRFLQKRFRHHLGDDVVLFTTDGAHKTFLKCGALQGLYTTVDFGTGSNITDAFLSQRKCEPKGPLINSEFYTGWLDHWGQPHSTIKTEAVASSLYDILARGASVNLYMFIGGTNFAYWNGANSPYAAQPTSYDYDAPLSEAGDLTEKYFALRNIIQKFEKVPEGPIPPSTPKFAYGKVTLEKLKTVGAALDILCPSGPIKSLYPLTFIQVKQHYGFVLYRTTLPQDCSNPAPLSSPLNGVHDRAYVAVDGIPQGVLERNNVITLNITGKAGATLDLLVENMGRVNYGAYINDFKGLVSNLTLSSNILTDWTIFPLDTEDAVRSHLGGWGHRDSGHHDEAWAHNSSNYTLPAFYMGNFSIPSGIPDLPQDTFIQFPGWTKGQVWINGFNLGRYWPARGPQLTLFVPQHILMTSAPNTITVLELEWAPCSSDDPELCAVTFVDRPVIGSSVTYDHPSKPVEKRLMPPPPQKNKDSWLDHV
The experiment in a line: Human lysosomal β-galactosidase inhibition. Format: biochemical.

The target of assay [4] is T2, β-galactosidase p.Arg483Pro mutation (Felis catus, UniProt O19015, R483P).
T2 sequence (O19015 30-669 R483P): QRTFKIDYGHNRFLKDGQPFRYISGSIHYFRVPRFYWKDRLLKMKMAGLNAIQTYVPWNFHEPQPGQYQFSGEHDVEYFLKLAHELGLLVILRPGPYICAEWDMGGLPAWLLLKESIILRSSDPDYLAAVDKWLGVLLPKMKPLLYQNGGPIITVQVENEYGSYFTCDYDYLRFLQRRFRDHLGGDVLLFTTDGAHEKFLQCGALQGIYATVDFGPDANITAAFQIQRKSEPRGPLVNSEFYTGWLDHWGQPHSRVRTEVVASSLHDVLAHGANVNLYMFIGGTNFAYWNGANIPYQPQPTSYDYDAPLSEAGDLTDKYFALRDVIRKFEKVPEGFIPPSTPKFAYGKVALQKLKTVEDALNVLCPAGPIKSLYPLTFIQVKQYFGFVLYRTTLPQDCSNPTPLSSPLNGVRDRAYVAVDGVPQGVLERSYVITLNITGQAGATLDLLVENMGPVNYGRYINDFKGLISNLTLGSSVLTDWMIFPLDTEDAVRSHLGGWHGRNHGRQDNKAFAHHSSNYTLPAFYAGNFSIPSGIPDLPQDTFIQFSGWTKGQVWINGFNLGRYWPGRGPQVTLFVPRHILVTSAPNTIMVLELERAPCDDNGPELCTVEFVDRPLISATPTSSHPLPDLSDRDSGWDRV
The experiment in a line: Intracellular β-galactosidase activity in GM1 gangliosidosis feline fibroblasts. The assay is classed as cell-based, cat. Particulars: 5 days; for maximal increase of intracellular β-galactosidase activity: relative to DMSO treated cells. The gist of the method:
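GM1 gangliosidosis fibroblasts from an affected cat (β-galactosidase p.Arg483Pro) treated 5 days with escalating doses of test compound dissolved in DMSO. Cells lysed; intracellular β-galactosidase measured with fluorogenic 4-methylumbelliferyl β-D-galactopyranoside, β-N-acetylhexosaminidase also measured with MU substrate. Activity normalized to DMSO-treated cells.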

For assay [5], the target named is T3, β-glucosidase/β-galactosidase from Agrobacterium sp. (Agrobacterium sp., UniProt P12614).
T3 sequence (P12614 1-459): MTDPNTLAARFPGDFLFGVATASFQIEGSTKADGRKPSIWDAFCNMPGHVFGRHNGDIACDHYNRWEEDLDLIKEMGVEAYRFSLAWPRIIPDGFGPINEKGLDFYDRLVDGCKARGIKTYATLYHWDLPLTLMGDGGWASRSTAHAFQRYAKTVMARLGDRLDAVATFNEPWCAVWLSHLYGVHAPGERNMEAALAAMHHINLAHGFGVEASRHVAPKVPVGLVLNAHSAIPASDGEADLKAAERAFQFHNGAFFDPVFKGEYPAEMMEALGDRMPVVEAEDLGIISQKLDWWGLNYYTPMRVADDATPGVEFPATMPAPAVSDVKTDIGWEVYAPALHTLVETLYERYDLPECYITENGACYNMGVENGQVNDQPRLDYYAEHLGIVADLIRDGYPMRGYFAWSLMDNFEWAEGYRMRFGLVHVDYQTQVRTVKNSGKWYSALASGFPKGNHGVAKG
As to the kind of experiment: Agrobacterium sp. β-galactosidase/-glucosidase inhibition. Format: biochemical.

Chain of α-galactosidase from green coffee beans (Q42656 16-378): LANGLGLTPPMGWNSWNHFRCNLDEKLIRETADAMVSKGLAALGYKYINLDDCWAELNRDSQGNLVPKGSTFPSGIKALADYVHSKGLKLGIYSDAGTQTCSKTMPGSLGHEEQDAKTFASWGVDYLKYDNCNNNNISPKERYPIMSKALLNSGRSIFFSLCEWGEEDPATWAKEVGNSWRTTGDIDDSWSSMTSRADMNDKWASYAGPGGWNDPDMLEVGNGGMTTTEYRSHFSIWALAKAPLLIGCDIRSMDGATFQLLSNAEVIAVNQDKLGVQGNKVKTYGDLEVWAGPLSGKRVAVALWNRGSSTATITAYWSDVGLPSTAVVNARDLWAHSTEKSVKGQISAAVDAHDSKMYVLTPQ
Chain of β-galactosidase from E. coli (P00722 2-1024 limits assumed): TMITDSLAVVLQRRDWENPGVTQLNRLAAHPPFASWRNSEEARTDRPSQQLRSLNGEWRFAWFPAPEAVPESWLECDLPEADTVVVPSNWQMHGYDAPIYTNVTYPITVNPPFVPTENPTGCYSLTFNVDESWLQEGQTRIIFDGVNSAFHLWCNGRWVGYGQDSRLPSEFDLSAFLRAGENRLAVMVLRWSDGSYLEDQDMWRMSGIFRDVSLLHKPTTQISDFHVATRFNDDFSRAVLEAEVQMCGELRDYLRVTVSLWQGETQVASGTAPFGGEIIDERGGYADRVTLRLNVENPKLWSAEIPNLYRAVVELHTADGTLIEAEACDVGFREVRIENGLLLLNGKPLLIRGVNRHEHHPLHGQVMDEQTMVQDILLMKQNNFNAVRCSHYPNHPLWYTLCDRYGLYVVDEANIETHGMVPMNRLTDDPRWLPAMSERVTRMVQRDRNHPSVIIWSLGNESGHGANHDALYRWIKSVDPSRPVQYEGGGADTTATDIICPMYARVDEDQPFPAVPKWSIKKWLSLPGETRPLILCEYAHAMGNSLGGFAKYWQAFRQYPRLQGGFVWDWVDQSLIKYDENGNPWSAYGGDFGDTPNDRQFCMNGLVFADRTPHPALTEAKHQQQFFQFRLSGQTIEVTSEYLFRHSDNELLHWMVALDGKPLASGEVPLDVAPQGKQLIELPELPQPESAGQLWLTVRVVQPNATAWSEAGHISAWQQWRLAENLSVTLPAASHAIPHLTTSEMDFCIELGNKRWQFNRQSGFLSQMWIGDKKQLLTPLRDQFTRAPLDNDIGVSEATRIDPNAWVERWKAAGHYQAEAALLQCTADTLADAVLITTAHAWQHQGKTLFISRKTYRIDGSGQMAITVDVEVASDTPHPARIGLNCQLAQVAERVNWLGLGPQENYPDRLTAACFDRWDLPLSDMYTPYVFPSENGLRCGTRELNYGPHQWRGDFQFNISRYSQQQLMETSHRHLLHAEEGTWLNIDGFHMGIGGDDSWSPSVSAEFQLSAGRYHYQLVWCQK

For `CN(C)c1cccc2c(S(=O)(=O)NCCCCCCN(CCCCCCNS(=O)(=O)c3cccc4c(N(C)C)cccc34)C(=O)CCCCCN3C[C@H](O)[C@@H](O)[C@@H](O)[C@H]3CO)cccc12` [Compound 9, N-Bis(dansylaminohexyl)aminocarbonylpentyl-1,5-dideoxy-1,5-imino-D-galactitol], the Ki came out at 290 nM in assay [1], 2600 nM in assay [2] and 630 nM in assay [5]. In assay [3], half-maximal inhibition (IC50) required 850 nM. Moreover, the “concentration at maximal increase of intracellular β-galactosidase activity” value (from here on “concentration at maximal increase”) in assay [4] amounted to 2.1 µM. The “maximal increase of intracellular β-galactosidase activity” value in assay [4] is on record as 1.5 fold.

As to `CCCCCCCC(=O)N(CCCCCCNS(=O)(=O)c1cccc2c(N(C)C)cccc12)CCCCCCN1C[C@H](O)[C@@H](O)[C@@H](O)[C@H]1CO` [Compound 15, N-[(Dansylaminohexyl)-N-octanoylamino]hexyl-1,5-dideoxy-1,5-imino-D-galactitol], the values for the Ki in assay [1], in assay [2] and in assay [5] were 47 nM, 200 nM and 28 nM, respectively. In assay [3], the IC50 is 1800 nM.

For the compound `CN(C)c1cccc2c(S(=O)(=O)NCCCCCCN(CCCCCCNS(=O)(=O)c3cccc4c(N(C)C)cccc34)CCCCCCN3C[C@H](O)[C@@H](O)[C@@H](O)[C@H]3CO)cccc12` [Compound 13, N-Bis(dansylaminohexyl)aminohexyl-1,5-dideoxy-1,5-imino-D-galactitol], the Ki was determined as 120 nM in assay [1], 530 nM in assay [2] and 230 nM in assay [5]. This compound yielded an IC50 in assay [3] of 2700 nM. In addition, the “concentration at maximal increase” value in assay [4] stood at 3.0 µM. In addition, the “maximal increase of intracellular β-galactosidase activity” value in assay [4] came to 1.8 fold.

As for `CN(C)c1cccc2c(S(=O)(=O)NCCCCCCNC(=O)CCCCCN3C[C@H](O)[C@@H](O)[C@@H](O)[C@H]3CO)cccc12` [Compound 8, N-(Dansylamino)hexylaminocarbonylpentyl-1,5-dideoxy-1,5-imino-D-galactitol], the IC50 in assay [3] stood at 6200 nM. In assay [4], the “concentration at maximal increase” value amounted to 258 µM, the “range of β-galactosidase activity enhancement” value is “large range over which it enhanced β-galactosidase activity” and the “maximal increase of intracellular β-galactosidase activity” value came out at 1.7 fold. Besides, the affinity in assay [5] corresponds to a Ki of 450 nM.
